The text below walks through data of ChEMBL document CHEMBL1121887, “A new nontricyclic antidepressant agent. Synthesis and activity of N-[trans-2-(dimethylamino)cyclopentyl]-N-(3,4-dichlorophenyl)propanamide and related compounds” (1981).

What all share (assay type): functional
Holding throughout (conditions): Mus musculus; read-out: ED50

The species named for experiment [1] is Mus musculus. Kind of experiment: Antidepressant activity using oxotremorine antagonism test in mice.
For experiment [2], the species on record is Mus musculus. Nature of the experiment: Antidepressant activity using yohimbine potentiation test in mice.
Experiment [3] is filed under the species Mus musculus. Kind of experiment: Antidepressant activity using apomorphine potentiation test in mice. Summed up:
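Male CF-1 mice in groups of four got test compound i.p. (50 and 25 mg/kg) in 0.25% aqueous methylcellulose. 1 h later they got apomorphine 10 mg/kg s.c. and were watched 30 min for stereotyped gnawing and licking, each positive. If ≥3 were positive, the test was repeated at 0.3 log lower doses until ≤1 responded. ED50 and 95% CI by Spearman–Karber.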

Usually ED50 stands for the midpoint of the dose-response relation.

On to `C=CC(=O)N(c1ccc(Cl)c(Cl)c1)C1CCCC1N(C)C` (stereo not given), for which the ED50 in the experiment listed under Mus musculus [1] came to 5 mg/kg; in the experiment filed under Mus musculus [2] it was 2 mg/kg; in the experiment filed under Mus musculus [3], 5 mg/kg.
Consider `CN(C)C1CCCC1N(C(=O)C1CCC1)c1ccc(Cl)c(Cl)c1` (stereo not given), for which the ED50 in the experiment listed under Mus musculus [1] was 0.6 mg/kg; in the experiment listed under Mus musculus [2], 0.8 mg/kg; in the experiment filed under Mus musculus [3] it was above 50 mg/kg.
Consider `CCC(=O)N(c1ccc(Cl)c(Cl)c1)C1CCCCCC1N(C)C` (stereo not given), for which the results for the ED50 in the experiment filed under Mus musculus [1], in the experiment listed under Mus musculus [2] and in the experiment filed under Mus musculus [3] were 6 mg/kg, 2 mg/kg and 20 mg/kg, respectively.
The matching figures for `CC(C)C(=O)N(c1ccc(Cl)c(Cl)c1)C1CCCC1N(C)C` (stereo not given): 4 mg/kg, 2 mg/kg and 5 mg/kg.
The matching figures for `CCC(=O)N(c1ccc(Cl)c(Cl)c1)C1CCCCCCC1N(C)C` (stereo not given): 10 mg/kg, 20 mg/kg and 6 mg/kg.
The corresponding values for `CCC(=O)N(c1ccc(C#N)cc1)C1CCCC1N(C)C` (stereo not given) are 40 mg/kg, 10 mg/kg and above 50 mg/kg.
Consider `CCC(=O)N(c1ccc([N+](=O)[O-])cc1)C1CCCC1N(C)C` (stereo not given), for which the ED50 is 6 mg/kg in the experiment listed under Mus musculus [1], 20 mg/kg in the experiment listed under Mus musculus [2] and 20 mg/kg in the experiment listed under Mus musculus [3].
As for `CN(C)C1CCCC1N(C(=O)C1CCCCC1)c1ccc(Cl)c(Cl)c1` (stereo not given), the ED50 in the experiment listed under Mus musculus [1] is 2 mg/kg; in the experiment filed under Mus musculus [2] it was 1 mg/kg; in the experiment filed under Mus musculus [3], above 50 mg/kg.
The corresponding values for `CCC(=O)N(c1ccc(Cl)c(Cl)c1)C1CCCCC1N(C)C` (stereo not given) are 20 mg/kg, 30 mg/kg and 20 mg/kg.
For the compound `CCNC1CCCC1N(C(=O)CC)c1ccc(Cl)c(Cl)c1` (stereo not given), the ED50 in the experiment filed under Mus musculus [1] came out at 2 mg/kg; in the experiment listed under Mus musculus [2], 0.2 mg/kg.
In the case of `CCC(=O)N(c1ccc(F)cc1)C1CCCC1N(C)C` (stereo not given), the ED50 in the experiment listed under Mus musculus [1] is 0.08 mg/kg; in the experiment filed under Mus musculus [2] it was 5 mg/kg; in the experiment filed under Mus musculus [3] it was above 50 mg/kg.
On to `CCC(=O)N(c1ccc(C(C)=O)cc1)C1CCCC1N(C)C` (stereo not given), for which the ED50 in the experiment filed under Mus musculus [1] was 40 mg/kg; in the experiment filed under Mus musculus [2], above 50 mg/kg; in the experiment listed under Mus musculus [3], above 50 mg/kg.
In the case of `CCC(=O)N(c1cccc(OC)c1)C1CCCC1N(C)C` (stereo not given), the figures for the ED50 in the experiment listed under Mus musculus [1], in the experiment filed under Mus musculus [2] and in the experiment filed under Mus musculus [3] were 4 mg/kg, 0.8 mg/kg and 4 mg/kg, respectively.
`CCC(=O)N(c1cccc(C(F)(F)F)c1)C1CCCC1N(C)C` (stereo not given): the ED50 came to 0.2 mg/kg in the experiment filed under Mus musculus [1], 0.3 mg/kg in the experiment filed under Mus musculus [2] and 0.9 mg/kg in the experiment listed under Mus musculus [3].
The matching figures for `CN(C)C1CCCC1N(C(=O)C1CC1)c1ccc(Cl)c(Cl)c1` (stereo not given): 0.3 mg/kg, 0.2 mg/kg and 0.4 mg/kg.
The matching figures for `CCC(=O)N(c1cccc(Cl)c1)C1CCCC1N(C)C` (stereo not given): 0.2 mg/kg, 0.4 mg/kg and 20 mg/kg.
The corresponding values for `CCC(=O)N(c1ccc(Cl)c(Cl)c1)C1CCCC1N(C)CCc1ccccc1` (stereo not given) are 0.4 mg/kg, 0.1 mg/kg and 5 mg/kg.
As for `CN(C)C1CCCC1N(C(=O)c1ccco1)c1ccc(Cl)c(Cl)c1` (stereo not given), the results for the ED50 in the experiment listed under Mus musculus [1], in the experiment filed under Mus musculus [2] and in the experiment filed under Mus musculus [3] were above 50 mg/kg, 9 mg/kg and above 50 mg/kg, respectively.
As to `CCC(=O)N(c1ccc(C(F)(F)F)cc1)C1CCCC1N(C)C` (stereo not given), the ED50 in the experiment listed under Mus musculus [1] amounted to 25 mg/kg; in the experiment filed under Mus musculus [2], 10 mg/kg; in the experiment listed under Mus musculus [3], 10 mg/kg.
As to `CCC(=O)N(c1ccc(Br)c(Br)c1)C1CCCC1N(C)C` (stereo not given), the 50% effective dose (ED50) was determined as 0.2 mg/kg in the experiment listed under Mus musculus [1], 0.1 mg/kg in the experiment listed under Mus musculus [2] and 0.5 mg/kg in the experiment filed under Mus musculus [3].
The corresponding values for `CCCN(CCC)C1CCCC1N(C(=O)CC)c1ccc(Cl)c(Cl)c1` (stereo not given) are 0.1 mg/kg, 2 mg/kg and above 50 mg/kg.
With `C=CCNC1CCCC1N(C(=O)CC)c1ccc(Cl)c(Cl)c1` (stereo not given), the ED50 in the experiment listed under Mus musculus [1] was 3 mg/kg; in the experiment listed under Mus musculus [2], 0.2 mg/kg.
In the case of `CC(=O)N(c1ccc(Cl)c(Cl)c1)C1CCCC1N(C)C` (stereo not given), the ED50 in the experiment listed under Mus musculus [1] was 10 mg/kg; in the experiment listed under Mus musculus [2] it was 9 mg/kg; in the experiment filed under Mus musculus [3], 20 mg/kg.
With `CCC(=O)N(c1ccc(C(=O)OC)cc1)C1CCCC1N(C)C` (stereo not given), the ED50 in the experiment listed under Mus musculus [1], in the experiment filed under Mus musculus [2] and in the experiment filed under Mus musculus [3] was above 50 mg/kg each time.
As for `CCCC(=O)N(c1ccccc1)C1CCCC1N(C)C` (stereo not given), the ED50 came to 10 mg/kg in the experiment filed under Mus musculus [1], 6 mg/kg in the experiment listed under Mus musculus [2] and 40 mg/kg in the experiment filed under Mus musculus [3].
The matching figures for `CC(=O)N(c1ccccc1)C1CCCC1N(C)C` (stereo not given): 9 mg/kg, 7 mg/kg and 40 mg/kg.
The corresponding values for `CCC(=O)N(c1ccc(Cl)cc1)C1CCCC1N(C)C` (stereo not given) are 0.2 mg/kg, 3 mg/kg and above 50 mg/kg.
The corresponding values for `CCC(=O)N(c1ccccc1C)C1CCCC1N(C)C` (stereo not given) are 5 mg/kg, 7 mg/kg and above 50 mg/kg.
For the compound `CCC(=O)N(c1c(F)c(F)c(F)c(F)c1F)C1CCCC1N(C)C` (stereo not given), the median effective dose (ED50) in the experiment listed under Mus musculus [1], in the experiment filed under Mus musculus [2] and in the experiment listed under Mus musculus [3] was above 50 mg/kg throughout.
